Data taken from ChEMBL document CHEMBL1649406, “Synthesis and anti-mycobacterial activities of triazoloquinolones” (Eur J Med Chem, 2011).
≈ marks a conversion by molar mass, not a printed value.

Columns and labels:
[1] = test system: Mycobacterium tuberculosis; test: Antimycobacterial activity against Mycobacterium tuberculosis H37Rv by twofold agar dilution method; type: functional
Summary of the method: (§1)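 Strains grown in Middlebrook 7H11 with OADC. Suspensions at McFarland 1 turbidity were diluted 1:10, 1:100 and 1:10,000 in Middlebrook 7H9. These were inoculated onto duplicate Middlebrook 7H11 plates containing serial concentrations of compound.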

Candida albicans = test: Antifungal activity against Candida albicans after 48 hrs by NCCLS method; type: functional
Summary of the method: (§2)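 NCCLS yeast broth dilution; inocula from 48 h, 35 °C Sabouraud agar cultures diluted to 10⁶ CFU/mL; compounds from 10 mg/mL DMSO stock serially diluted in RPMI-1640, added to equal volume of fungal suspension in round-bottom microplates; incubated 35 °C for 48–72 h; MIC in duplicate.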

[2] = test system: Mycobacterium tuberculosis; test: Antimycobacterial activity against Mycobacterium tuberculosis H37Ra by twofold agar dilution method; type: functional; summary of the method: as §1
Klebsiella pneumoniae = test: Antibacterial activity against Klebsiella pneumoniae after 18 to 24 hrs by broth microdilution method; type: functional
Summary of the method: (§3)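 Broth microdilution per CLSI; compounds dissolved in DMSO at 10 mg/mL stock, serially diluted in Mueller Hinton Broth, mixed with equal volume of bacterial inoculum (final […]); incubated 37 °C for 18–24 h; MIC taken as lowest concentration preventing visible growth; duplicate determinations.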

Staphylococcus aureus = test: Antibacterial activity against Staphylococcus aureus after 18 to 24 hrs by broth microdilution method; type: functional; summary of the method: as §3
[3] = test system: Mycolicibacterium smegmatis; test: Antimycobacterial activity against Mycobacterium smegmatis MC2 155 after 72 hrs by broth microdilution method; type: functional; conditions: str. MC2 155, 72 h
Summary of the method: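 Strains were pre-grown in Middlebrook 7H11 with OADC. The microdilution assay ran in sealed 96-well plates at 37 °C and was read after 72 h for M. smegmatis mc²155 and after 7 days for M. bovis BCG.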

Acinetobacter baumannii = test: Antibacterial activity against Acinetobacter baumannii after 18 to 24 hrs by broth microdilution method; type: functional; summary of the method: as §3
Escherichia coli = test: Antibacterial activity against Escherichia coli after 18 to 24 hrs by broth microdilution method; type: functional; summary of the method: as §3
[4] = test system: Stenotrophomonas maltophilia; test: Antibacterial activity against Stenotrophomonas maltophilia after 18 to 24 hrs by broth microdilution method; type: functional; summary of the method: as §3
[5] = test system: Staphylococcus epidermidis; test: Antibacterial activity against Staphylococcus epidermidis after 18 to 24 hrs by broth microdilution method; type: functional; summary of the method: as §3
Enterobacter cloacae = test: Antibacterial activity against Enterobacter cloacae after 18 to 24 hrs by broth microdilution method; type: functional; summary of the method: as §3
Candida tropicalis = test: Antifungal activity against Candida tropicalis after 48 hrs by NCCLS method; type: functional; summary of the method: as §2
Enterococcus faecalis = test: Antibacterial activity against Enterococcus faecalis after 18 to 24 hrs by broth microdilution method; type: functional; summary of the method: as §3
Pseudomonas aeruginosa = test: Antibacterial activity against Pseudomonas aeruginosa after 18 to 24 hrs by broth microdilution method; type: functional; summary of the method: as §3
[6] = Cytotoxicity against human MT4 cells after 96 hrs by MTT assay; type: cell-based
Summary of the method: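 Exponentially growing MT-4 cells (CD4+ T-cells carrying integrated HTLV-1) seeded at 1 × 10⁵ cells/mL in RPMI-1640 with 10% FCS, penicillin and streptomycin; exposed to serial compound dilutions at 37 °C, humidified 5% CO₂; viability read by MTT after 96 h; CC50 derived.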

Compound	MIC [1] [µg/mL]	MIC (Candida albicans) [µg/mL]	MIC [2] [µg/mL]	MIC (Klebsiella pneumoniae) [µg/mL]	MIC (Staphylococcus aureus) [µg/mL]	MIC [3] [µg/mL]	MIC (Acinetobacter baumannii) [µg/mL]	MIC (Escherichia coli) [µg/mL]	MIC [4] [µg/mL]	MIC [5] [µg/mL]	MIC (Enterobacter cloacae) [µg/mL]	MIC (Candida tropicalis) [µg/mL]	MIC (Enterococcus faecalis) [µg/mL]	MIC (Pseudomonas aeruginosa) [µg/mL]	CC50 at 96 h [6] [µg/mL]
CCOC(=O)c1cn(C)c2c(ccc3c2nnn3Cc2ccccc2)c1=O	64 (≈ 177 µM)	> 64	> 128	> 64	> 64	> 128	> 64	> 64	> 64	> 64	> 64	> 64	> 64	> 64	–
CCOC(=O)c1cn(CC)c2c(ccc3c2nnn3Cc2ccccc2)c1=O	64 (≈ 170 µM)	> 64	> 128	> 64	> 64	> 128	> 64	> 64	> 64	> 64	> 64	> 64	> 64	> 64	–
C=CCn1cc(C(=O)OCC)c(=O)c2ccc3c(nnn3Cc3ccccc3)c21	64 (≈ 165 µM)	> 64	> 128	> 64	> 64	> 128	> 64	> 64	> 64	> 64	> 64	> 64	> 64	> 64	–
CCCCn1cc(C(=O)OCC)c(=O)c2ccc3c(nnn3Cc3ccccc3)c21	64 (≈ 158 µM)	> 64	32 (≈ 79.1 µM)	> 64	> 64	> 128	> 64	> 64	> 64	> 64	> 64	> 64	> 64	> 64	–
CCOC(=O)c1cn(C(C)(C)C)c2c(ccc3c2nnn3C)c1=O	32 (≈ 97.5 µM)	> 64	4 (≈ 12.2 µM)	> 64	> 64	16 (≈ 48.7 µM)	> 64	> 64	> 64	> 64	> 64	> 64	> 64	> 64	–
C=C(C)Cn1cc(C(=O)OCC)c(=O)c2ccc3c(nnn3C)c21	64 (≈ 196 µM)	> 64	> 128	> 64	> 64	> 128	> 64	> 64	> 64	> 64	> 64	> 64	> 64	> 64	–
CCOC(=O)c1cn(CC2CC2)c2c(ccc3c2nnn3C)c1=O	64 (≈ 196 µM)	> 64	> 128	> 64	> 64	> 128	> 64	> 64	> 64	> 64	> 64	> 64	> 64	> 64	–
CCOC(=O)c1cn(CC2CCC2)c2c(ccc3c2nnn3C)c1=O	64 (≈ 188 µM)	> 64	> 128	> 64	> 64	> 128	> 64	> 64	> 64	> 64	> 64	> 64	> 64	> 64	–
Cn1cc(C(=O)O)c(=O)c2ccc3c(nnn3Cc3ccccc3)c21	8 (≈ 23.9 µM)	> 64	4 (≈ 12 µM)	> 64	> 64	32 (≈ 95.7 µM)	> 64	> 64	> 64	> 64	> 64	> 64	> 64	> 64	> 100
CCn1cc(C(=O)O)c(=O)c2ccc3c(nnn3Cc3ccccc3)c21	64 (≈ 184 µM)	> 64	8 (≈ 23 µM)	> 64	> 64	64 (≈ 184 µM)	> 64	> 64	> 64	> 64	> 64	> 64	> 64	> 64	–
C=CCn1cc(C(=O)O)c(=O)c2ccc3c(nnn3Cc3ccccc3)c21	64 (≈ 178 µM)	> 64	4 (≈ 11.1 µM)	> 64	> 64	> 128	> 64	> 64	> 64	> 64	> 64	> 64	> 64	> 64	–
CCCCn1cc(C(=O)O)c(=O)c2ccc3c(nnn3Cc3ccccc3)c21	64 (≈ 170 µM)	> 64	64 (≈ 170 µM)	> 64	> 64	> 128	> 64	> 64	> 64	> 64	> 64	> 64	> 64	> 64	–
Cn1nnc2c3c(ccc21)c(=O)c(C(=O)O)cn3C(C)(C)C	16 (≈ 53.3 µM)	> 64	8 (≈ 26.6 µM)	> 64	> 64	32 (≈ 107 µM)	> 64	> 64	> 64	> 64	> 64	> 64	> 64	> 64	> 100
C=C(C)Cn1cc(C(=O)O)c(=O)c2ccc3c(nnn3C)c21	64 (≈ 215 µM)	> 64	32 (≈ 107 µM)	> 64	> 64	64 (≈ 215 µM)	> 64	> 64	> 64	> 64	> 64	> 64	> 64	> 64	–
Cn1nnc2c3c(ccc21)c(=O)c(C(=O)O)cn3CC1CC1	32 (≈ 107 µM)	> 64	16 (≈ 53.6 µM)	> 64	> 64	64 (≈ 215 µM)	> 64	> 64	> 64	> 64	> 64	> 64	> 64	> 64	–
Cn1nnc2c3c(ccc21)c(=O)c(C(=O)O)cn3CC1CCC1	32 (≈ 102 µM)	> 64	16 (≈ 51.2 µM)	> 64	> 64	64 (≈ 205 µM)	> 64	> 64	> 64	> 64	> 64	> 64	> 64	> 64	–
Cn1cc(C(=O)O)c(=O)c2ccc3c(nnn3C)c21	0.5 (≈ 1.94 µM)	> 64	0.5 (≈ 1.94 µM)	> 64	> 64	5 (≈ 19.4 µM)	> 64	> 64	> 64	> 64	> 64	> 64	> 64	> 64	> 100
O=C(O)c1cn(C2CC2)c2cc(N3CCNCC3)c(F)cc2c1=O [CIPROFLOXACIN]	0.5 (≈ 1.51 µM)	–	0.5 (≈ 1.51 µM)	–	–	0.125 (≈ 0.377 µM)	–	–	–	–	–	–	–	–	–
CC[C@@H](CO)NCCN[C@@H](CC)CO [ETHAMBUTOL]	5 (≈ 24.5 µM)	–	4 (≈ 19.6 µM)	–	–	0.5 (≈ 2.45 µM)	–	–	–	–	–	–	–	–	–
CO[C@H]1/C=C/O[C@@]2(C)Oc3c(C)c(O)c4c(O)c(c(/C=N/N5CCN(C)CC5)c(O)c4c3C2=O)NC(=O)/C(C)=C\C=C\[C@H](C)[C@H](O)[C@@H](C)[C@@H](O)[C@@H](C)[C@H](OC(C)=O)[C@@H]1C [RIFAMPIN]	< 0.5	–	≤ 0.06	–	–	8 (≈ 9.72 µM)	–	–	–	–	–	–	–	–	–
CN[C@@H]1[C@H](O[C@H]2[C@H](O[C@H]3[C@H](O)[C@@H](O)[C@H](N=C(N)N)[C@@H](O)[C@@H]3N=C(N)N)O[C@@H](C)[C@]2(O)C=O)O[C@@H](CO)[C@H](O)[C@H]1O [STREPTOMYCIN]	1 (≈ 1.72 µM)	–	1 (≈ 1.72 µM)	–	–	–	–	–	–	–	–	–	–	–	–
